Results: ChEMBL document CHEMBL3352379, “Potent heterocyclic ligands for human complement c3a receptor” (J Med Chem, 2014)
The source made the active and inactive calls. No cut-off for these calls is given here.

Columns and labels:
[1] = biological target: T1, C3a anaphylatoxin chemotactic receptor (Homo sapiens, UniProt Q16581); assay: Displacement of [125I]-C3a from C3AR in HMDMs by scintillation counting method
T1 sequence (Q16581 whole entry): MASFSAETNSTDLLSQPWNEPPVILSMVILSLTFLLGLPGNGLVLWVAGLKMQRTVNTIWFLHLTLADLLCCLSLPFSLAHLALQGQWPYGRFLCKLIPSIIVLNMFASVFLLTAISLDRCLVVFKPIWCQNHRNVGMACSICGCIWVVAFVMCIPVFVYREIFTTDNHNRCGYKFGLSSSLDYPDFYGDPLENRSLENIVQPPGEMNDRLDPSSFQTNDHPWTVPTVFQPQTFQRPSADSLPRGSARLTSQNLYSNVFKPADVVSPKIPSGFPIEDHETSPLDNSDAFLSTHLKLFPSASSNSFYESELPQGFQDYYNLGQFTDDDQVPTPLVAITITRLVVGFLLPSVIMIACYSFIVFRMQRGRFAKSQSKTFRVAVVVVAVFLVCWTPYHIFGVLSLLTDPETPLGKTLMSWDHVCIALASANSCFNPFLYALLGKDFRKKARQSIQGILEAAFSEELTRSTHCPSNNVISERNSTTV

[2] = biological target: T2, C3a anaphylatoxin chemotactic receptor (Homo sapiens) (UniProt Q16581)
T2 sequence (whole entry): T1 sequence (Q16581 whole entry)

[3] = biological target: T2, C3a anaphylatoxin chemotactic receptor (Homo sapiens); assay: Agonist activity against C3AR in HMDMs assessed as increase in intracellular calcium release up to 100 uM by Fluo-3 AM dye based FLIPR assay; assay type: functional, cell-based
Summary of the method: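 Overnight-plated HMDMs (5 × 10^4/well) loaded with 4 μM Fluo-3 AM for 1 h at 37 °C, washed into HBSS with 2.5 mM probenecid, 20 mM HEPES, pH 7.4; compound range added and Ca2+ fluorescence read ≥60 s (495/520 nm) by FLIPR.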

[4] = biological target: T1, C3a anaphylatoxin chemotactic receptor; assay: Agonist activity against C3AR in HMDMs assessed as increase in intracellular calcium release by Fluo-3 AM dye based FLIPR assay relative to 1 uM C3a
[5] = biological target: T1, C3a anaphylatoxin chemotactic receptor; assay: Antagonist activity against C3AR in HMDMs assessed as inhibition of C3a-induced intracellular calcium release by Fluo-3 AM dye based FLIPR assay
[6] = biological target: T2, C3a anaphylatoxin chemotactic receptor (Homo sapiens); assay: Agonist activity against C3AR in HMDMs assessed as increase in IL-1beta mRNA expression at 300 nM incubated for 30 mins in presence of 30 mins pre-treatment with 10 uM (2-(2,2-Diphenylethoxy)acetyl)-L-arginine by qRT-PCR method
Summary of the method: (§1)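 HMDMs seeded at 1 × 10^6 mL−1, adhered overnight, pretreated with C3aR antagonist (10 μM, 30 min), then stimulated 30 min at 0.3 μM. RNA extracted; qRT-PCR normalized to 18S rRNA; fold change relative to untreated control; mean ± SEM, three independent experiments.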

[7] = biological target: T2, C3a anaphylatoxin chemotactic receptor (Homo sapiens); assay: Agonist activity against C3AR in HMDMs assessed as increase in IL-1beta mRNA expression at 300 nM incubated for 30 mins by qRT-PCR method
Summary of the method: (§2)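 HMDMs (CSF-differentiated CD14+ blood monocytes, day 7) seeded at 1 × 10^6 mL−1 and adhered overnight, then stimulated 30 min at 0.3 μM. RNA extracted; qRT-PCR normalized to 18S rRNA; fold change relative to untreated control; mean ± SEM of three independent experiments.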

[8] = biological target: T3, C5a anaphylatoxin chemotactic receptor 1 (Homo sapiens) (UniProt P21730); assay: Displacement of [125I]-C5a from C5AR in HMDMs 20 uM by scintillation counting method
T3 sequence (whole entry): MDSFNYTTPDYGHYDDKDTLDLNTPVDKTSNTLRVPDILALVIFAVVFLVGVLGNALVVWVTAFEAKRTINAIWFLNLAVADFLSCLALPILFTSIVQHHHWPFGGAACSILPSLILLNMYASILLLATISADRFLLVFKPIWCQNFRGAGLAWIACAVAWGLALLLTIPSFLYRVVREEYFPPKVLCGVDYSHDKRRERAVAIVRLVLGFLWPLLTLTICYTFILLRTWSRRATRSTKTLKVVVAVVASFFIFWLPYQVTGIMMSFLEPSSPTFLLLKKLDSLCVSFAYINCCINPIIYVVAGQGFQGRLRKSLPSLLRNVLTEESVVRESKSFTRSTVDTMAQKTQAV

[9] = biological target: T2, C3a anaphylatoxin chemotactic receptor (Homo sapiens); assay: Agonist activity against C3AR in C3a desensitized HMDMs assessed as increase in intracellular calcium release at 10 uM added 5 mins post C3a-induced desensitization by Fluo-3 AM dye based FLIPR; assay type: functional, cell-based
Summary of the method: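 HMDMs desensitized with 300 nM C3a at t0, then given test agonist at 10 μM; calcium signal monitored on FLIPR after Fluo-3 AM loading (4 μM, 1 h, 37 °C) in HBSS with 2.5 mM probenecid, 20 mM HEPES, pH 7.4; excitation 495, emission 520 nm.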

[10] = biological target: T2, C3a anaphylatoxin chemotactic receptor (Homo sapiens); assay: Agonist activity against C3AR in HMDMs assessed as increase in TNFalpha mRNA expression at 300 nM incubated for 30 mins in presence of 30 mins pre-treatment with 10 uM (2-(2,2-Diphenylethoxy)acetyl)-L-arginine by qRT-PCR method; summary of the method: as §1
[11] = biological target: T2, C3a anaphylatoxin chemotactic receptor (Homo sapiens); assay: Agonist activity against C3AR in HMDMs assessed as increase in TNFalpha mRNA expression at 300 nM incubated for 30 mins by qRT-PCR method; summary of the method: as §2
[12] = biological target: T2, C3a anaphylatoxin chemotactic receptor (Homo sapiens); assay: Agonist activity against C3AR in HMDMs assessed as increase in CCL3 mRNA expression at 300 nM incubated for 30 mins by qRT-PCR method; summary of the method: as §2
[13] = biological target: T2, C3a anaphylatoxin chemotactic receptor (Homo sapiens); assay: Agonist activity against C3AR in HMDMs assessed as increase in CCL3 mRNA expression at 300 nM incubated for 30 mins in presence of 30 mins pre-treatment with 10 uM (2-(2,2-Diphenylethoxy)acetyl)-L-arginine by qRT-PCR method; summary of the method: as §1
[14] = biological target: T2, C3a anaphylatoxin chemotactic receptor (Homo sapiens); remark: listed apart in the source

SMILES | IC50 [1] [nM] | IC50 [5] [nM] | also measured
Cc1oc(C(c2ccccc2)c2ccccc2)nc1C(=O)N[C@@H](CCCNC(=N)N)C(=O)O | 11 |  | pEC50 [2]: Active
N=C(N)NCCC[C@H](NC(=O)CSCC(c1ccccc1)c1ccccc1)C(=O)O | 8 |  | Activity [3]: inactive
N=C(N)NCCC[C@H](NC(=O)c1nc(C(c2ccccc2)c2ccccc2)[nH]c1-c1ccccc1)C(=O)O | 87 |  | EC50 [4]: > 31600 nM
Cc1c(C(=O)N[C@@H](CCCNC(=N)N)C(=O)O)nc(C(c2ccccc2)c2ccccc2)n1C | 31 |  | EC50 [4]: 40 nM
N=C(N)NCCC[C@H](NC(=O)COCC(c1ccccc1)c1ccccc1)C(=O)O | 10 | 1260 | Activity [3]: inactive
Cc1[nH]c(C(c2ccccc2)c2ccccc2)nc1C(=O)N[C@@H](CCCNC(=N)N)C(=O)O | 10 |  | Activity [6]: inactive; Activity [7]: Active; inhibition [8]: inactive; Activity [9]: inactive; Activity [10]: inactive; Activity [11]: Active; Activity [12]: Active; EC50 [4]: 25.1 nM; Activity [13]: inactive
N=C(N)NCCC[C@H](NC(=O)c1oc(C(c2ccccc2)c2ccccc2)nc1-c1ccccc1)C(=O)O | 110 | 2000 | 
Cc1nc(C(c2ccccc2)c2ccccc2)n(C)c1C(=O)N[C@@H](CCCNC(=N)N)C(=O)O | 1140 |  | pEC50 [2]: inactive; pIC50 [14]: inactive
N=C(N)NCCC[C@H](NC(=O)c1nc(C(c2ccccc2)c2ccccc2)no1)C(=O)O | 12 | 1000 | 
N=C(N)NCCC[C@H](NC(=O)c1nnc(C(c2ccccc2)c2ccccc2)o1)C(=O)O | 967 | 19000 | 
N=C(N)NCCC[C@H](NC(=O)CCCC(c1ccccc1)c1ccccc1)C(=O)O | 96 |  | Activity [3]: inactive
Cc1nc(C(c2ccccc2)c2ccccc2)oc1C(=O)N[C@@H](CCCNC(=N)N)C(=O)O | 100 | 3980 | 
N=C(N)NCCC[C@H](NC(=O)c1noc(C(c2ccccc2)c2ccccc2)n1)C(=O)O | 54 | 1000 | 
N=C(N)NCCC[C@H](NC(=O)CNCC(c1ccccc1)c1ccccc1)C(=O)O | 150 |  | Activity [3]: inactive
N=C(N)NCCC[C@H](NC(=O)c1coc(C(c2ccccc2)c2ccccc2)n1)C(=O)O | 19 |  | 
